{"data": "Experimental data gathered from unrelated publications", "effect on": "cell growth or viability", "note": "Lines come from different studies, so protocols differ."}
{"Structure (SMILES)": "Nc1ccn([C@@H]2O[C@H](CO)[C@@H](O)[C@@H]2O)c(=O)n1", "cell line": "FaDu", "method": "CCK-8", "concentration": "40 nM", "time": "96 h", "endpoint": "inhibition", "result": "50%"}
{"Structure (SMILES)": "CC[C@@]1(O)C(=O)OCc2c1cc1n(c2=O)Cc2cc3ccccc3nc2-1", "cell line": "P388", "method": "MTT", "time": "96 h", "endpoint": "IC50", "result": "0.014 µM"}
{"Structure (SMILES)": "CC(=O)Nc1cccc(-n2c(=O)n(C3CC3)c(=O)c3c(Nc4ccc(I)cc4F)n(C)c(=O)c(C)c32)c1", "cell line": "SW-620", "method": "resazurin", "concentration": "1.56 nM", "time": "72 h", "endpoint": "viability", "result": "56.3%"}
{"Structure (SMILES)": "COc1ccc(-c2c(-c3ccc(C#N)c(F)c3)nc(N3CCC(N)CC3)n(C)c2=O)cc1F", "cell line": "TF-1a", "method": "resazurin", "time": "96 h", "endpoint": "EC50", "result": "0.00787 µM"}
{"Structure (SMILES)": "COc1cc(Nc2nccc(-c3cnn4nc(OC)ccc34)n2)cc(C(F)(F)F)c1", "cell line": "SK-MEL3", "method": "ATP luminescence", "endpoint": "IC50", "result": "1.6 µM"}
{"Structure (SMILES)": "O=C(O)c1ccc(CN2CCC(CN[C@@H]3C[C@H]3c3ccccc3)CC2)cc1", "cell line": "TF-1a", "method": "resazurin", "time": "96 h", "endpoint": "EC50", "result": "0.0764 µM"}
{"Structure (SMILES)": "C[C@]12CC[C@@H]3c4ccc(O)cc4CC[C@H]3[C@@H]1CC[C@@H]2O", "cell line": "CAPAN-1", "method": "ATP luminescence", "time": "72 h", "endpoint": "EC90", "result": "213 µM"}
{"Structure (SMILES)": "Cc1nc(NC(=O)N2CCC[C@H]2C(N)=O)sc1-c1ccnc(C(C)(C)C(F)(F)F)c1", "cell line": "HCC1954", "time": "5 days", "endpoint": "EC50", "result": "1.13 µM"}
{"Structure (SMILES)": "COc1cccc2c1C(=O)c1c(O)c3c(c(O)c1C2=O)C[C@@](O)(C(=O)CO)C[C@@H]3O[C@H]1C[C@H](N)[C@H](O)[C@H](C)O1", "cell line": "SUM159", "method": "MTT", "time": "48 h", "endpoint": "IC90", "result": "> 20 µM"}
{"Structure (SMILES)": "CC(C)C[C@H](NC(=O)[C@H](Cc1ccccc1)NC(=O)c1cnccn1)B(O)O", "cell line": "SAOS-2", "method": "ATP luminescence", "endpoint": "IC50", "result": "0.025 µM"}
{"Structure (SMILES)": "CN(C)CC[C@@H](c1ccc(Cl)cc1)c1ccccn1", "cell line": "FaDu", "time": "72 h", "endpoint": "IC50", "result": "> 20 µM"}
